Active and inactive are the calls of the source. The rule behind the calls is not given here.
Key:
HT-29 = test: Antiproliferative activity against human HT-29 cells after 48 hrs; format: functional, cell-based; details: HT-29, 48 h
How it was run: (§1)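 TCA fixation, sulforhodamine B stain, absorbance 585 nm minus day-of-treatment background plate; inhibition vs DMSO control; at least triplicate; IC50 accepted if within-experiment variability under 10%.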

[1] = target: Tubulin beta (Homo sapiens) (UniProt P68371+Q9H4B7+Q13509+P04350+Q3ZCM7+P07437+Q13885+Q9BVA1+Q9BUF5+A6NNZ2); test: inhibition of beta tubulin acylation in human M21 cells assessed as beta-tubulin band migration by Western blotting; format: cell-based
How it was run: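 Floating plus adherent cells pooled, lysed in Laemmli buffer, 10% SDS-PAGE, nitrocellulose; blocked in TBS pH 7.4 with 5% milk/0.1% Tween 20, probed with monoclonal anti-β-tubulin 1:500 then peroxidase anti-mouse 1:2500.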

MCF7 = test: Antiproliferative activity against human MCF7 cells after 48 hrs; format: functional, cell-based; details: MCF7, 48 h; how it was run: as §1
M21 = test: Antiproliferative activity against human M21 cells after 48 hrs; format: functional, cell-based; details: M21, 48 h; how it was run: as §1

| IC50 (HT-29) [µM] | Activity [1] | IC50 (MCF7) [µM] | Structure (SMILES) | IC50 (M21) [µM] |
| --- | --- | --- | --- | --- |
| 15 | inactive | 17 | C=CC(=O)Nc1ccc(I)cc1 | 11 |
| 87 | – | 67 | CC(C)(C)c1ccc(CNC(=O)CCCl)cc1 | > 100 |
| 46 | – | 54 | CCCCCc1cccc(NC(=O)CCCl)c1 | 54 |
| 7.1 | inactive | 2.8 | CC(C)(C)c1ccc(CNC(=O)NC(=O)CCl)cc1 | 2.4 |
| 28 | – | 49 | CC(C)(C)c1ccc(NC(=O)NCCCCl)cc1 | 35 |
| 18 | inactive | 23 | CC(C)(C)c1ccc(CNC(=O)CCl)cc1 | 16 |
| 6.5 | – | 2 | CC(C)(C)c1ccc(NC(=O)NC(=O)CCl)cc1 | 1.4 |
| > 100 | – | > 100 | O=C(CCCCl)Nc1cccc(CCCCCO)c1 | > 100 |
| > 100 | – | > 100 | O=C(CCCl)Nc1cccc(CCCCCO)c1 | > 100 |
| > 100 | – | > 100 | CC(=O)CCCCc1cccc(NC(=O)CCCCl)c1 | > 100 |
| > 100 | – | > 100 | O=C(CCCCl)Nc1ccc(I)cc1 | > 100 |
| 31 | – | 49 | C=CC(=O)Nc1cccc(CCCCC)c1 | 27 |
| 10 | inactive | 5.7 | O=C(CCl)NC(=O)Nc1cccc(CCCCCO)c1 | 4.6 |
| > 100 | – | > 100 | COCCCCCc1cccc(NC(=O)CCCl)c1 | > 100 |
| > 100 | – | > 100 | CCNC(=O)Nc1cccc(CCCCCOC)c1 | > 100 |
| 40 | – | > 100 | CCNC(=O)Nc1cccc(CCCCC(C)=O)c1 | > 100 |
| 8.4 | inactive | 8.3 | CCCCCc1cccc(NC(=O)NC(=O)CCl)c1 | 3.5 |
| > 100 | – | > 100 | CC(C)(C)c1ccc(NC(=O)CCCCl)cc1 | > 100 |
| 28 | – | 26 | CCCCCc1cccc(NC(=O)NCCCCl)c1 | 24 |
| > 100 | – | > 100 | C=CC(=O)Nc1cccc(CCCCCO)c1 | 98 |
| 18 | inactive | 26 | O=C(CCCl)Nc1ccc(I)cc1 | 20 |
| 24 | inactive | 29 | C=CC(=O)Nc1ccc(C(C)(C)C)cc1 | 22 |
| > 100 | – | > 100 | CC(=O)CCCCc1cccc(NC(=O)CCCl)c1 | > 100 |
| 10 | inactive | 6.1 | COCCCCCc1cccc(NC(=O)NC(=O)CCl)c1 | 4.2 |
| > 100 | – | > 100 | CCNC(=O)Nc1cccc(CCCCCO)c1 | > 100 |

The remaining lines, values behind:

| Structure (SMILES) | IC50 (HT-29) [µM] | Activity [1] | IC50 (MCF7) [µM] | IC50 (M21) [µM] |
| --- | --- | --- | --- | --- |
| CCNC(=O)Nc1ccc(I)cc1 | > 100 | – | > 100 | > 100 |
| O=C(CCl)Nc1ccc(I)cc1 | 9.7 | inactive | 6.2 | 5.1 |
| COCCCCCc1cccc(NC(=O)CCCCl)c1 | > 100 | – | > 100 | > 100 |
| CCNC(=O)NCc1ccc(C(C)(C)C)cc1 | > 100 | – | > 100 | > 100 |
| CC(=O)CCCCc1cccc(NC(=O)NCCCCl)c1 | 41 | – | 71 | 36 |
| C=CC(=O)Nc1cccc(CCCCCOC)c1 | 40 | – | > 100 | 48 |
| O=C(NCCCCl)Nc1cccc(CCCCCO)c1 | 19 | – | > 100 | 35 |
| CC(C)(C)c1ccc(CNC(=O)CCCCl)cc1 | 72 | – | 92 | 69 |
| CCCCCc1cccc(NC(=O)CCl)c1 | 12 | inactive | 5.7 | 1.4 |
| CC(C)(C)c1ccc(NC(=O)CCl)cc1 | 15 | inactive | 5.4 | 5.4 |
| COCCCCCc1cccc(NC(=O)CCl)c1 | 13 | inactive | 12 | 6.9 |
| CC(C)(C)c1ccc(NC(=O)CCCl)cc1 | 88 | – | 49 | 74 |
| O=C(NCCCCl)Nc1ccc(I)cc1 | 90 | – | > 100 | > 100 |
| COCCCCCc1cccc(NC(=O)NCCCCl)c1 | 56 | – | 50 | 51 |
| C=CC(=O)Nc1cccc(CCCCC(C)=O)c1 | 29 | – | 99 | 33 |
| C=CC(=O)NCc1ccc(C(C)(C)C)cc1 | > 100 | – | > 100 | 72 |
| CCCCCc1cccc(NC(=O)CCCCl)c1 | > 100 | – | > 100 | > 100 |
| CC(C)(C)c1ccc(CNC(=O)NCCCCl)cc1 | 19 | – | 17 | 11 |
| CCCCCc1cccc(NC(=O)NCC)c1 | 16 | – | 67 | 36 |
| O=C(CCl)NC(=O)Nc1ccc(I)cc1 | 11 | – | 4.9 | 8.1 |

Reference: ChEMBL document CHEMBL1177866, “Synthesis, antiproliferative activity evaluation and structure-activity relationships of novel aromatic urea and amide analogues of N-phenyl-N'-(2-chloroethyl)ureas” (Eur J Med Chem, 2010)
